Values belong to the compound of their own block, whether it stands above or below them. The source made the active and inactive calls.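 How the source made its calls: active means a clear dose-dependent boost of the acetylcholine calcium response in rat M2 cells, with a fitted potency; inactive means the rest.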
Target: Muscarinic acetylcholine receptor M2 (Rattus norvegicus) (UniProt P10980)
Assay: potentiation of ACh at rat M2 – CHO Gqi5 cells, calcium fluorescence, counter-screen for M4 PAM project, dose response (AID 588748)
Conditions: CHO rM2/Gqi5 calcium mobilization, PAM mode, FDSS
Outline: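 Material: CHO cells stably expressing rat M2 receptor and Gqi5 chimera; Times: compound 144 s before EC20 ACh, EC80 ACh 86 s later, 37 °C; Technique: Fluo-4 fluorescence of calcium mobilization.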

Sequence of Muscarinic acetylcholine receptor M2 (Rattus norvegicus) (P10980 whole entry, looked up): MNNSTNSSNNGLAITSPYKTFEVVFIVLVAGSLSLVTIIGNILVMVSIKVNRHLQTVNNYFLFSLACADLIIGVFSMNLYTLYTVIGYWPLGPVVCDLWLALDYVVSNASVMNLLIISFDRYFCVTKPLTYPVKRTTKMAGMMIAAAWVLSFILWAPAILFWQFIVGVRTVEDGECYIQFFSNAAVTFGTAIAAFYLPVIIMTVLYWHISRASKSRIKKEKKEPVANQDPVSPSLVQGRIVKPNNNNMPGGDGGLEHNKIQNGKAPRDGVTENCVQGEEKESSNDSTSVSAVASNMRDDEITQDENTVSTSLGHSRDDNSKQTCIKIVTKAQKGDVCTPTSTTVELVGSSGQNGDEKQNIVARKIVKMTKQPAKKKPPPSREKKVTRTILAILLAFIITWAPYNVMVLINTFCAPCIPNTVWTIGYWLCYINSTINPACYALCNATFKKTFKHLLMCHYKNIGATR

Compound: Cc1nc2sc(C(=O)NC3CC3)c(N)c2c(C)c1Cl
EC50: 640 nM

Compound: Cc1nc2sc(C(=O)NCc3ccncn3)c(N)c2c(C)c1Cl
percent of ACh max response (at 30 µM (top of the series)): inactive

Compound: Cc1nc2sc(C(=O)NCc3cccc(F)c3F)c(N)c2c(C)c1Cl
percent of ACh max response (at 30 µM (top of the series)): inactive

Compound: Cc1nc2sc(C(=O)NCc3nccs3)c(N)c2c(C)c1Cl
percent of ACh max response (at 30 µM (top of the series)): inactive

Compound: Cc1nc2sc(C(=O)NCc3ccc4c(c3)OCO4)c(N)c2c(C)c1Cl
percent of ACh max response (at 36.8 µM (top of the series)): inactive

Compound: Cc1nc2sc(C(=O)NCCc3ccncc3)c(N)c2c(C)c1Cl
percent of ACh max response (at 30 µM (top of the series)): inactive

Second part, the compound after the results:

percent of ACh max response (at 45.3 µM (top of the series)): inactive
Compound: Cc1nc2sc(C(=O)NCc3cccnc3)c(N)c2c(C)c1Cl

percent of ACh max response (at 37.4 µM (top of the series)): inactive
Compound: Cc1nc2sc(C(=O)NCc3ccccc3)c(N)c2c(C)c1Cl

percent of ACh max response (at 45.3 µM (top of the series)): inactive
Compound: Cc1nc2sc(C(=O)NCc3ccncc3)c(N)c2c(C)c1Cl

Reference: PubChem BioAssay AID588748 (Vanderbilt Specialized Chemistry Center, 2011)
